The source of these data is PubChem BioAssay AID2611 (Broad Institute, 2010).

By EC50 is commonly meant the concentration giving half of the maximal effect.

In the assay the test system is BJeLR fibroblasts viability, Alamar Blue fluorescence, 48 h. The assay can be described thus: viability loss in RAS-dependent TERT BJ cells – cell-based, alamar blue fluorescence, powder samples, dose response (AID 2611). Put shortly:
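Schedule: 48 h compound treatment, ~16 h dye step; Measured by: Alamar blue fluorescence, excitation 544 nm, emission 590 nm; Measure: viable cell number from alamar blue conversion signal.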
A general note: The colour change of resazurin is a common sign of viable cells or microbes.
On to `COc1cccc(N(C(=O)CCl)C(C(=O)NCCc2ccccc2)c2cccs2)c1` (centres undefined), for which the EC50 was 3.2 µM.
Consider `COc1ccc(N(C(=O)CCl)C(C(=O)NCCc2ccccc2)c2cccs2)cc1` (centres undefined), for which the EC50 is 2.26 µM.
For `Nc1nc(CCl)nc(Nc2ccc3ccccc3c2)n1` the value was 2.06 µM.
Turning to `Cc1ccc(C2CC(c3cccs3)=NN2C(=O)CCl)cc1` (centres undefined), the EC50 is 4.62 µM.
The same measure for `COc1ccc(CN(CCC(c2ccccc2)c2ccc(OC(C)C)cc2)C(=O)CCl)cc1OC` (centres undefined): 2.71 µM; for `CCOc1ccc(Nc2nc(N)nc(CCl)n2)cc1`: 2.89 µM.
On to `COc1ccc(N(C(=O)CCl)C(C(=O)NCCc2ccccc2)c2cccs2)cc1Cl` (centres undefined), for which the EC50 is 2.43 µM.
The same measure for `COc1ccc(C(C(=O)NC2CCCCC2)N(C(=O)CCl)c2cccc(Cl)c2)cc1` (centres undefined): 3.36 µM; for `CCCCCCCN(C(=O)CCl)c1cccc(C)c1`: 5.74 µM; for `O=C(CCl)N=c1sccn1Cc1ccccc1Cl`: 12.1 µM.
For the compound `COc1ccc(C(C(=O)NC2CCCCC2)N(C(=O)CCl)c2ccc(C)cc2)cc1` (centres undefined), the EC50 is 7.65 µM.
For `Cc1ccc(N(C(=O)CCl)C(C(=O)NC2CCCCC2)c2cccnc2)cc1C` (centres undefined), the EC50 is 2.27 µM.
For `COC(=O)[C@@H]1Cc2c([nH]c3ccccc23)C(C)(C)N1C(=O)CCl` the value was 6.2 µM; for `C=CCOc1ccccc1CN(C(=O)CCl)c1ccc2c(c1)OCO2`, 18.6 µM.
